Laboratory results: paper PMC9468552 (Clinical and Translational Science, 2022)
Read-outs that look alike come from different tables or passages of the source.

Tests used:
[1] = tested on: BCRP; conditions: in vitro; ref data on file; cited from earlier work
[2] = radiolabeled mass balance study; ref data on file; Enanta Pharmaceuticals; cited from earlier work
[3] = Safety/tolerability in the four DDI studies; format: in vivo, human; conditions: all four studies
[4] = target: T1, CYP3A4 (Homo sapiens, UniProt P08684); experiment: Study 008: effect of EDP‐305 on combined oral contraceptive; format: in vivo
T1 sequence (P08684 whole entry): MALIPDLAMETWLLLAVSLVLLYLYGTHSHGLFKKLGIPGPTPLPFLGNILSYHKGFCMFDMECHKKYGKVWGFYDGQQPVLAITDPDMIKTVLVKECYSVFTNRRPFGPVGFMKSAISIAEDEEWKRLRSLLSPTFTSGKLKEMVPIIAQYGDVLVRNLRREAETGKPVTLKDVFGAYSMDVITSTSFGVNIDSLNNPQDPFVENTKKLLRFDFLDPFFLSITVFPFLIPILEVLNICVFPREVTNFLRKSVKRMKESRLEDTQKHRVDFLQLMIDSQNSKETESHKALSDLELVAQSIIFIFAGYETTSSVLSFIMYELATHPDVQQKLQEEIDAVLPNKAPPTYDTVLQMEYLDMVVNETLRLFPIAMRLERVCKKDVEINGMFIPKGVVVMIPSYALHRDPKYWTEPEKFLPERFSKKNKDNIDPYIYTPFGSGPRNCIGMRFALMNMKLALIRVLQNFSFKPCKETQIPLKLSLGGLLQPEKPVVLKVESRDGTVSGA

[5] = target: T1, CYP3A4; format: in vivo
[6] = tested on: BSEP, MRP2, P‐gp, and BCRP transporters; conditions: in vitro; ref data on file; cited from earlier work
[7] = target: T1, CYP3A4; format: in vivo; remark: listed apart in the source
How it was run: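 Healthy subjects in a separate part took oral rifampin 600 mg once daily on days 5–16. EDP‐305 10 mg suspension was given on days 1 and 14 after a 10 h fast that continued ≥4 h postdose. Plasma was drawn predose and 0.5–12 h postdose, plus 24, 48 and 72 h before the morning rifampin dose. Analysis used LC–MS/MS and noncompartmental PK. A mixed model on ln values (subject random) gave the geometric LS mean ratio with 90% CI, with EDP‐305 alone as reference.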

[8] = same dose/formulation; ref data on file; cited from earlier work
[9] = target: P‐gp (Homo sapiens, UniProt P08183); format: in vivo
Sequence of P‐gp (Homo sapiens, UniProt P08183) (P08183 whole entry): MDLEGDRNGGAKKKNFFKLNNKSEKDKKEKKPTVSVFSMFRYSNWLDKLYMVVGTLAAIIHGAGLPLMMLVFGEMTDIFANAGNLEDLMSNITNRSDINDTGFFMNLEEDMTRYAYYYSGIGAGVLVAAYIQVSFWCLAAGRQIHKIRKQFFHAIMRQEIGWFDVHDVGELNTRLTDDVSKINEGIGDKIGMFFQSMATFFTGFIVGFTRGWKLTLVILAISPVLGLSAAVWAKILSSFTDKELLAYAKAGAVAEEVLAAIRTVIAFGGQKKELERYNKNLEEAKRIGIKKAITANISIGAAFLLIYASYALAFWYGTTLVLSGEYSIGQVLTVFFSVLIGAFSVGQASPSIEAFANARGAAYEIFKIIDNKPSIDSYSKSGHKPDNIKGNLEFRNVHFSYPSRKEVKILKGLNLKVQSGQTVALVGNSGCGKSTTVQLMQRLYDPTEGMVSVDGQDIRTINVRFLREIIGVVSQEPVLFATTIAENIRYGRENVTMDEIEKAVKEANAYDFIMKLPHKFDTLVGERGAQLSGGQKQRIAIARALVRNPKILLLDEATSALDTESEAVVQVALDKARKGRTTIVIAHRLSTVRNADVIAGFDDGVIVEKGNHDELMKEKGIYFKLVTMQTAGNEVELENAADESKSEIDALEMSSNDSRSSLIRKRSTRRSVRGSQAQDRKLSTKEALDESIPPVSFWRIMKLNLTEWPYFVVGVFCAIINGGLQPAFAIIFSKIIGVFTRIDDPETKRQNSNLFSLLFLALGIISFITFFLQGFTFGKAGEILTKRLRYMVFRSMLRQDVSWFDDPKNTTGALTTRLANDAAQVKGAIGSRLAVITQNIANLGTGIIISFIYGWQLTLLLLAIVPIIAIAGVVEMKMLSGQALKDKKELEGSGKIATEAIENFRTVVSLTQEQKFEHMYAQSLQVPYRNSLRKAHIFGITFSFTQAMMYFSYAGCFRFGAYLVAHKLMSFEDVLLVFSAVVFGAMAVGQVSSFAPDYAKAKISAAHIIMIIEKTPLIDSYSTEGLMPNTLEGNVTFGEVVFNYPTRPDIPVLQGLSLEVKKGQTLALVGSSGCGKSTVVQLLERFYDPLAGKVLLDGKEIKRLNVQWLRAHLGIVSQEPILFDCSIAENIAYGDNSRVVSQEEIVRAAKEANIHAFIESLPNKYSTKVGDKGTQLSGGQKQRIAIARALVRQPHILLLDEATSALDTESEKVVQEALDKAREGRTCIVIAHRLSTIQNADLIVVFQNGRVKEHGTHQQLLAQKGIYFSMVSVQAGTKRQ

[10] = cited from earlier work
[11] = tested on: P‐gp; conditions: in vitro; ref data on file; cited from earlier work
[12] = tested on: cytochrome (CYP) 1A2, 2B6, 2C8, 2C9, 2C19, 2D6, and 3A4 isoenzymes; conditions: standard hepatic microsome studies; preclinical studies; cited from earlier work
[13] = target: T1, CYP3A4; experiment: Study 004: DDI of EDP‐305; format: in vivo; conditions: increase in midazolam AUC less than twofold
[14] = target: T2, CYP1A2 (Homo sapiens, UniProt P05177); experiment: Study 004: DDI of EDP‐305; format: in vivo; conditions: increase in caffeine AUC less than twofold
T2 sequence (P05177 1-516): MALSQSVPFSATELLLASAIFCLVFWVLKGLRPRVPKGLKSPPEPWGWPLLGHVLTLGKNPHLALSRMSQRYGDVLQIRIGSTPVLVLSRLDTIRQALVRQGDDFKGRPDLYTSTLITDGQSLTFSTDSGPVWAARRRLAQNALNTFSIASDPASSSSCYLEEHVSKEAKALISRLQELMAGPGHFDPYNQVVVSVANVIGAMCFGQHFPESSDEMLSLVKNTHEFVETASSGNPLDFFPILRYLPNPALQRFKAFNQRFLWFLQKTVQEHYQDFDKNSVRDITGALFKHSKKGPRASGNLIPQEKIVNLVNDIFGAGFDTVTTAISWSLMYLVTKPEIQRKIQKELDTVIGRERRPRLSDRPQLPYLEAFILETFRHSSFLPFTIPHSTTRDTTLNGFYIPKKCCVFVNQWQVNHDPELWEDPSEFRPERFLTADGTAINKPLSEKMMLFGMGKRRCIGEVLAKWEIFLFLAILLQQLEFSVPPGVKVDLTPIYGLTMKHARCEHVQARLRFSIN

[15] = Study 004: trough levels of EDP‐305 and metabolites with and without probes; format: in vivo, human
How it was run: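 Healthy volunteers received single oral midazolam 2 mg and caffeine 200 mg on days 1 and 12, and rosuvastatin 20 mg on days 2 and 13. EDP‐305 was given as a 10 mg/30 ml oral suspension each morning on days 5–15 after an overnight fast. Predose troughs were drawn on days 5, 8 and 10–17. Parent and metabolites were measured by LC–MS/MS (range 0.0300–30.0 ng/ml).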

[16] = tested on: OATP1B1 and OATP1B3; conditions: in vitro; ref data on file; cited from earlier work
[17] = relative bioavailability assessment; ref data on file; cited from earlier work
[18] = tested on: messenger RNA (mRNA) for CYP1A2 and CYP3A4; conditions: incubation in liver microsomes (hepatocytes) in the presence of EDP‐305; preclinical studies; cited from earlier work
[19] = target: T1, CYP3A4; format: in vivo; remark: listed apart in the source
[20] = 12‐week phase II study, 132 non‐cirrhotic patients; cited from earlier work
[21] = tested on: CYP1A2, 2B6, and 3A4; conditions: preclinical studies; cited from earlier work
[22] = EDP‐305 2.5 mg tablet co‐administered with OC
[23] = EDP‐305 5 mg tablet + fluconazole 400 mg QD (test)
[24] = EDP‐305 5 mg tablet alone (reference)
[25] = EDP‐305 10 mg + rifampin 600 mg q.d. (test)
[26] = EDP‐305 10 mg alone (reference)
[27] = EDP‐305 + rifampin vs EDP‐305 alone
[28] = EDP‐305 5 mg tablet + quinidine 300 mg BID (test)
[29] = EDP‐305 + quinidine vs EDP‐305 alone
[30] = EDP‐305 10 mg + itraconazole 200 mg q.d. (test)
[31] = EDP‐305 + itraconazole vs EDP‐305 alone

## CC[C@H]1[C@@H](O)[C@@H]2[C@H](CC[C@]3(C)[C@@H]([C@H](C)CCNC(=O)NS(=O)(=O)c4ccc(C(C)(C)C)cc4)CC[C@@H]23)[C@@]2(C)CC[C@@H](O)C[C@@H]12 [EDP‐305]
[1]
  BCRP substrate: unlikely to be a BCRP substrate
[2]
  EDP‐305 in urine: not detected
  mean recovery of total radioactivity in feces: 78.7%
  mean recovery of total radioactivity in urine: 1.42%
[3]
  tolerability: well‐tolerated
[4]; [22]
  geometric mean t1/2: 9.6 h
  median Tmax: 4.0 h
[4]; co‐administration of combined OC and EDP‑305
  effect on serum progesterone levels: no effect
[5]; [23]
  AUC0,inf, Geo LSMean: 1.5376 µg·h/mL
  Cmax, Geo LSMean: 0.05771 µg/mL
[5]; [24]
  AUC0,inf, Geo LSMean: 0.4084 µg·h/mL
  Cmax, Geo LSMean: 0.03273 µg/mL
[5]; EDP‐305 + fluconazole compared to EDP‐305 alone
  CL/F and Vd/F, change: decreased
[5]; EDP‐305 + fluconazole relative to EDP‐305 alone
  t1/2 increased: increased
[6]
  inhibition of BSEP, MRP2, P‐gp, and BCRP: low potential to inhibit
[7]; [25]
  AUC0,inf, Geo LSMean: 0.13792 µg·h/mL
  Cmax, Geo LSMean: 0.02702 µg/mL
[7]; [26]
  AUC0,inf, Geo LSMean: 0.39359 µg·h/mL
  Cmax, Geo LSMean: 0.02962 µg/mL
[7]; [27]
  AUC0,inf, Geo LSMean ratio (90% CI): 0.35 (0.30, 0.41)
  effect on EDP‐305 peak exposure: no apparent effect
  effect on Tmax: no apparent effect
  higher CL/F: 2.77 fold
  higher Vd/F: 1.79 fold
  shorter t1/2: 0.35 fold
  total systemic exposure decreased: ~ 65%
[8]
  exposures in patients with NASH versus healthy subjects: approximately twofold higher
[9]; [28]
  AUC0,inf, Geo LSMean: 0.36717 µg·h/mL
  Cmax, Geo LSMean: 0.03178 µg/mL
[9]; [24]
  AUC0,inf, Geo LSMean: 0.35324 µg·h/mL
  Cmax, Geo LSMean: 0.03164 µg/mL
[9]; [29]
  AUC0,inf, Geo LSMean ratio (90% CI): 1.04 (0.95, 1.14)
  Cmax, Geo LSMean ratio (90% CI): 1.00 (0.92, 1.10)
  effect on EDP‐305 peak or systemic exposure: no apparent effect
  effect on Tmax, Vd/F, CL/F, and t1/2: minimal effect
[10]; single doses up to 80 mg, multiple daily doses up to 20 mg for 14 days
  tolerability: well‐tolerated
[10]; visual inspection of trough concentrations, across all doses
  steady‐state pharmacokinetics reached: ≤ 9 days
[11]
  P‐gp substrate: has potential to be a P‐gp substrate
[12]
  potential to inhibit CYP 1A2, 2B6, 2C8, 2C9, 2C19, 2D6, and 3A4: low potential to inhibit
[13]
  classification as CYP3A4 inhibitor from increase in midazolam AUC: weak inhibitor of CYP3A4
[14]
  classification as CYP1A2 inhibitor from increase in caffeine AUC: weak inhibitor of CYP1A2
[15]; EDP‐305 10 mg daily from day 5, majority of subjects
  steady‐state concentrations achieved: ≤ 12 days
[15]; single doses of midazolam, caffeine, rosuvastatin
  effect of co‐administered enzyme or transporter probes on PK: no apparent effect
[16]
  inhibition of OATP1B1 and OATP1B3: the potential for EDP‐305 to inhibit
[17]
  exposures of tablet compared to suspension: approximately twofold higher
[18]
  effect on mRNA for CYP1A2 and CYP3A4: concentration‐dependent downregulation
[19]; [30]
  AUC0,inf, Geo LSMean: 1.89147 µg·h/mL
  Cmax, Geo LSMean: 0.05048 µg/mL
[19]; [26]
  AUC0,inf, Geo LSMean: 0.36031 µg·h/mL
  Cmax, Geo LSMean: 0.03125 µg/mL
[19]; [31]
  delayed Tmax: 2 fold
  longer t1/2 (increase): 2.79 fold
[20]
  efficacy in patients with fibrotic NASH: reduced hepatic enzyme levels and liver fat
[21]
  potential to induce CYP1A2, 2B6, and 3A4: low potential
